Measurements as given in ChEMBL document CHEMBL5058577, “EUbOPEN Chemogenomics Library 2 (Multiplex)” (2022).

Test system: U2OS
Experiment: Multiplex assay against U2OS
Assay type: toxicity, cell-based
Settings: human
Outline: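 Cells stained live at seeding with Hoechst33342, BioTracker Green Microtubule Cytoskeleton Dye, MitoTracker Red and Annexin V Alexa Fluor 680 were imaged on a CQ1 microscope at 37°C and 5% CO2 after compound addition. Their classification by CellPathfinder machine-learning gating ran from Hoechst high-intensity objects versus normal cells, to healthy, pyknosed or fragmented nuclei among normal cells, to mitotic or apoptotic among pyknosed cells. Tubulin, mitochondrial-mass and membrane-permeability phenotypes are per cents of healthy-nucleus cells.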

[1] = 12 h, 1 µM, compound concentration 1 uM, replicate 1
[2] = 12 h, 1 µM, compound concentration 1 uM, replicate 2
[3] = 12 h, 10 µM, compound concentration 10 uM, replicate 1
[4] = 12 h, 10 µM, compound concentration 10 uM, replicate 2
[5] = 24 h, 1 µM, compound concentration 1 uM, replicate 1
[6] = 24 h, 1 µM, compound concentration 1 uM, replicate 2
[7] = 24 h, 10 µM, compound concentration 10 uM, replicate 1
[8] = 24 h, 10 µM, compound concentration 10 uM, replicate 2
[9] = 48 h, 1 µM, compound concentration 1 uM, replicate 1
[10] = 48 h, 1 µM, compound concentration 1 uM, replicate 2
[11] = 48 h, 10 µM, compound concentration 10 uM, replicate 1
[12] = 48 h, 10 µM, compound concentration 10 uM, replicate 2

O=C1COc2nccc(-c3ccccc3F)c2CN1Cc1cc(C(F)(F)F)cc(C(F)(F)F)c1
Population Apoptotic (%) [1]: 52%
Population Fragmented Nuclei (%) [1]: 19%
Population Healthy Nuclei (%) [1]: 72%
Population Hoechst High Intensity Objects (%) [1]: 4%
Population Membrane Permeable-Phenotype (%) [1]: 6%
Population Mitochondria Different-Phenotype (%) [1]: 2%
Population Mitotic Cells (%) [1]: 47%
Population Normal (%) [1]: 95%
Population Pyknosed Nuclei (%) [1]: 8%
Population Tubulin-Different-Phenotype (%) [1]: 4%
Total Cell Count [1]: 252
Population Apoptotic (%) [2]: 77%
Population Fragmented Nuclei (%) [2]: 23%
Population Healthy Nuclei (%) [2]: 67%
Population Hoechst High Intensity Objects (%) [2]: 2%
Population Membrane Permeable-Phenotype (%) [2]: 15%
Population Mitochondria Different-Phenotype (%) [2]: 9%
Population Mitotic Cells (%) [2]: 22%
Population Normal (%) [2]: 97%
Population Tubulin-Different-Phenotype (%) [2]: 11%
Total Cell Count [2]: 108
Population Apoptotic (%) [3]: 70%
Population Fragmented Nuclei (%) [3]: 36%
Population Healthy Nuclei (%) [3]: 47%
Population Hoechst High Intensity Objects (%) [3]: 3%
Population Membrane Permeable-Phenotype (%) [3]: 25%
Population Mitochondria Different-Phenotype (%) [3]: 27%
Population Mitotic Cells (%) [3]: 29%
Population Normal (%) [3]: 96%
Population Pyknosed Nuclei (%) [3]: 16%
Population Tubulin-Different-Phenotype (%) [3]: 25%
Total Cell Count [3]: 200
Population Apoptotic (%) [4]: 100%
Population Fragmented Nuclei (%) [4]: 16%
Population Healthy Nuclei (%) [4]: 76%
Population Hoechst High Intensity Objects (%) [4]: 5%
Population Membrane Permeable-Phenotype (%) [4]: 17%
Population Mitochondria Different-Phenotype (%) [4]: 23%
Population Mitotic Cells (%) [4]: 0%
Population Normal (%) [4]: 94%
Population Pyknosed Nuclei (%) [4]: 7%
Population Tubulin-Different-Phenotype (%) [4]: 13%
Total Cell Count [4]: 112
Population Apoptotic (%) [5]: 86%
Population Fragmented Nuclei (%) [5]: 17%
Population Healthy Nuclei (%) [5]: 74%
Population Hoechst High Intensity Objects (%) [5]: 3%
Population Membrane Permeable-Phenotype (%) [5]: 8%
Population Mitochondria Different-Phenotype (%) [5]: 3%
Population Mitotic Cells (%) [5]: 13%
Population Normal (%) [5]: 96%
Population Pyknosed Nuclei (%) [5]: 8%
Population Tubulin-Different-Phenotype (%) [5]: 3%
Total Cell Count [5]: 291
Population Apoptotic (%) [6]: 83%
Population Fragmented Nuclei (%) [6]: 18%
Population Healthy Nuclei (%) [6]: 76%
Population Hoechst High Intensity Objects (%) [6]: 4%
Population Membrane Permeable-Phenotype (%) [6]: 12%
Population Mitochondria Different-Phenotype (%) [6]: 7%
Population Mitotic Cells (%) [6]: 16%
Population Normal (%) [6]: 95%
Population Pyknosed Nuclei (%) [6]: 5%
Population Tubulin-Different-Phenotype (%) [6]: 5%
Total Cell Count [6]: 121
Population Apoptotic (%) [7]: 58%
Population Fragmented Nuclei (%) [7]: 36%
Population Healthy Nuclei (%) [7]: 43%
Population Hoechst High Intensity Objects (%) [7]: 5%
Population Membrane Permeable-Phenotype (%) [7]: 21%
Population Mitochondria Different-Phenotype (%) [7]: 22%
Population Mitotic Cells (%) [7]: 41%
Population Normal (%) [7]: 94%
Population Pyknosed Nuclei (%) [7]: 19%
Population Tubulin-Different-Phenotype (%) [7]: 17%
Total Cell Count [7]: 210
Population Apoptotic (%) [8]: 100%
Population Fragmented Nuclei (%) [8]: 21%
Population Healthy Nuclei (%) [8]: 70%
Population Membrane Permeable-Phenotype (%) [8]: 13%
Population Mitochondria Different-Phenotype (%) [8]: 19%
Population Mitotic Cells (%) [8]: 0%
Population Pyknosed Nuclei (%) [8]: 8%
Population Tubulin-Different-Phenotype (%) [8]: 7%
Total Cell Count [8]: 126
Population Apoptotic (%) [9]: 84%
Population Fragmented Nuclei (%) [9]: 16%
Population Healthy Nuclei (%) [9]: 74%
Population Hoechst High Intensity Objects (%) [9]: 3%
Population Membrane Permeable-Phenotype (%) [9]: 5%
Population Mitochondria Different-Phenotype (%) [9]: 3%
Population Mitotic Cells (%) [9]: 15%
Population Normal (%) [9]: 96%
Population Pyknosed Nuclei (%) [9]: 9%
Population Tubulin-Different-Phenotype (%) [9]: 3%
Total Cell Count [9]: 425
Population Apoptotic (%) [10]: 76%
Population Fragmented Nuclei (%) [10]: 19%
Population Healthy Nuclei (%) [10]: 69%
Population Membrane Permeable-Phenotype (%) [10]: 8%
Population Mitochondria Different-Phenotype (%) [10]: 5%
Population Mitotic Cells (%) [10]: 23%
Population Pyknosed Nuclei (%) [10]: 10%
Total Cell Count [10]: 166
Population Apoptotic (%) [11]: 61%
Population Fragmented Nuclei (%) [11]: 35%
Population Healthy Nuclei (%) [11]: 46%
Population Hoechst High Intensity Objects (%) [11]: 4%
Population Membrane Permeable-Phenotype (%) [11]: 20%
Population Mitochondria Different-Phenotype (%) [11]: 17%
Population Mitotic Cells (%) [11]: 38%
Population Normal (%) [11]: 95%
Population Pyknosed Nuclei (%) [11]: 17%
Population Tubulin-Different-Phenotype (%) [11]: 11%
Total Cell Count [11]: 236
Population Apoptotic (%) [12]: 85%
Population Fragmented Nuclei (%) [12]: 25%
Population Healthy Nuclei (%) [12]: 60%
Population Membrane Permeable-Phenotype (%) [12]: 12%
Population Mitochondria Different-Phenotype (%) [12]: 12%
Population Mitotic Cells (%) [12]: 14%
Population Pyknosed Nuclei (%) [12]: 14%
Population Tubulin-Different-Phenotype (%) [12]: 3%
Total Cell Count [12]: 151

CN(C)CCCc1cc(C(=O)Nc2ccc(-c3ccncc3)cc2)ccc1O.Cl.Cl
Population Apoptotic (%) [1]: 89%
Population Fragmented Nuclei (%) [1]: 29%
Population Healthy Nuclei (%) [1]: 60%
Population Hoechst High Intensity Objects (%) [1]: 2%
Population Membrane Permeable-Phenotype (%) [1]: 6%
Population Mitochondria Different-Phenotype (%) [1]: 0%
Population Mitotic Cells (%) [1]: 10%
Population Normal (%) [1]: 97%
Population Pyknosed Nuclei (%) [1]: 9%
Population Tubulin-Different-Phenotype (%) [1]: 3%
Total Cell Count [1]: 199
Population Apoptotic (%) [2]: 100%
Population Fragmented Nuclei (%) [2]: 10%
Population Healthy Nuclei (%) [2]: 75%
Population Hoechst High Intensity Objects (%) [2]: 0%
Population Membrane Permeable-Phenotype (%) [2]: 2%
Population Mitochondria Different-Phenotype (%) [2]: 1%
Population Mitotic Cells (%) [2]: 0%
Population Normal (%) [2]: 99%
Population Pyknosed Nuclei (%) [2]: 13%
Population Tubulin-Different-Phenotype (%) [2]: 0%
Total Cell Count [2]: 124
Population Apoptotic (%) [3]: 77%
Population Fragmented Nuclei (%) [3]: 28%
Population Healthy Nuclei (%) [3]: 62%
Population Hoechst High Intensity Objects (%) [3]: 4%
Population Membrane Permeable-Phenotype (%) [3]: 7%
Population Mitochondria Different-Phenotype (%) [3]: 1%
Population Mitotic Cells (%) [3]: 22%
Population Normal (%) [3]: 95%
Population Pyknosed Nuclei (%) [3]: 9%
Population Tubulin-Different-Phenotype (%) [3]: 2%
Total Cell Count [3]: 237
Population Apoptotic (%) [4]: 42%
Population Fragmented Nuclei (%) [4]: 24%
Population Healthy Nuclei (%) [4]: 63%
Population Hoechst High Intensity Objects (%) [4]: 1%
Population Membrane Permeable-Phenotype (%) [4]: 4%
Population Mitochondria Different-Phenotype (%) [4]: 8%
Population Mitotic Cells (%) [4]: 57%
Population Normal (%) [4]: 98%
Population Pyknosed Nuclei (%) [4]: 12%
Total Cell Count [4]: 113
Population Apoptotic (%) [5]: 100%
Population Fragmented Nuclei (%) [5]: 28%
Population Healthy Nuclei (%) [5]: 65%
Population Hoechst High Intensity Objects (%) [5]: 2%
Population Membrane Permeable-Phenotype (%) [5]: 5%
Population Mitochondria Different-Phenotype (%) [5]: 2%
Population Mitotic Cells (%) [5]: 0%
Population Normal (%) [5]: 97%
Population Pyknosed Nuclei (%) [5]: 6%
Population Tubulin-Different-Phenotype (%) [5]: 3%
Total Cell Count [5]: 247
Population Apoptotic (%) [6]: 94%
Population Fragmented Nuclei (%) [6]: 11%
Population Healthy Nuclei (%) [6]: 77%
Population Hoechst High Intensity Objects (%) [6]: 4%
Population Membrane Permeable-Phenotype (%) [6]: 7%
Population Mitochondria Different-Phenotype (%) [6]: 5%
Population Mitotic Cells (%) [6]: 5%
Population Normal (%) [6]: 95%
Population Pyknosed Nuclei (%) [6]: 11%
Population Tubulin-Different-Phenotype (%) [6]: 5%
Total Cell Count [6]: 178
Population Apoptotic (%) [7]: 72%
Population Fragmented Nuclei (%) [7]: 28%
Population Healthy Nuclei (%) [7]: 58%
Population Hoechst High Intensity Objects (%) [7]: 4%
Population Membrane Permeable-Phenotype (%) [7]: 6%
Population Mitochondria Different-Phenotype (%) [7]: 3%
Population Mitotic Cells (%) [7]: 27%
Population Normal (%) [7]: 95%
Population Pyknosed Nuclei (%) [7]: 13%
Population Tubulin-Different-Phenotype (%) [7]: 1%
Total Cell Count [7]: 257
Population Apoptotic (%) [8]: 66%
Population Fragmented Nuclei (%) [8]: 21%
Population Healthy Nuclei (%) [8]: 63%
Population Hoechst High Intensity Objects (%) [8]: 0%
Population Membrane Permeable-Phenotype (%) [8]: 4%
Population Mitochondria Different-Phenotype (%) [8]: 8%
Population Mitotic Cells (%) [8]: 33%
Population Normal (%) [8]: 100%
Population Pyknosed Nuclei (%) [8]: 15%
Population Tubulin-Different-Phenotype (%) [8]: 2%
Total Cell Count [8]: 118
Population Apoptotic (%) [9]: 88%
Population Fragmented Nuclei (%) [9]: 25%
Population Healthy Nuclei (%) [9]: 69%
Population Hoechst High Intensity Objects (%) [9]: 3%
Population Membrane Permeable-Phenotype (%) [9]: 5%
Population Mitochondria Different-Phenotype (%) [9]: 3%
Population Mitotic Cells (%) [9]: 11%
Population Normal (%) [9]: 96%
Population Pyknosed Nuclei (%) [9]: 5%
Population Tubulin-Different-Phenotype (%) [9]: 3%
Total Cell Count [9]: 338
Population Apoptotic (%) [10]: 93%
Population Fragmented Nuclei (%) [10]: 15%
Population Healthy Nuclei (%) [10]: 71%
Population Membrane Permeable-Phenotype (%) [10]: 7%
Population Mitotic Cells (%) [10]: 6%
Population Pyknosed Nuclei (%) [10]: 13%
Population Tubulin-Different-Phenotype (%) [10]: 4%
Total Cell Count [10]: 259
Population Apoptotic (%) [11]: 74%
Population Fragmented Nuclei (%) [11]: 25%
Population Healthy Nuclei (%) [11]: 61%
Population Hoechst High Intensity Objects (%) [11]: 5%
Population Membrane Permeable-Phenotype (%) [11]: 5%
Population Mitochondria Different-Phenotype (%) [11]: 3%
Population Mitotic Cells (%) [11]: 25%
Population Normal (%) [11]: 94%
Population Pyknosed Nuclei (%) [11]: 12%
Population Tubulin-Different-Phenotype (%) [11]: 5%
Total Cell Count [11]: 352
Population Apoptotic (%) [12]: 68%
Population Fragmented Nuclei (%) [12]: 20%
Population Healthy Nuclei (%) [12]: 63%
Population Hoechst High Intensity Objects (%) [12]: 4%
Population Membrane Permeable-Phenotype (%) [12]: 13%
Population Mitochondria Different-Phenotype (%) [12]: 8%
Population Mitotic Cells (%) [12]: 32%
Population Normal (%) [12]: 95%
Population Pyknosed Nuclei (%) [12]: 16%
Population Tubulin-Different-Phenotype (%) [12]: 9%
Total Cell Count [12]: 160
